This is a sample that favours compounds with a hit; in the whole collection about 2.3% have one here.
SKN-1 inh = inhibitors of C. elegans SKN-1. C. elegans VP596 Pgst-4::GFP/RFP ratio, acrylamide-induced, 24 h. inhibition, % at 21.8 µM. 360,000 compounds, 0.49% hits. AID 624304;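 active = interference check ratio from 0.5 to 1.5 plus GFP to RFP signal ratio inhibition reaching or exceeding a fixed threshold, cut at about 30% in these data, passing the limit was not always enough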
CSN deneddyl inh = CSN deneddylation inhibition | Purified CSN, SCF-Nedd8-OG deneddylation, fluorescence polarization | inhibition, % at 12.5 µM | 360,000 compounds, 0.38% hits | AID 651999;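 active = pattern-corrected inhibition above about 35%, with an unprinted fluorescence ratio check between 0.5 and 1.5, limit read from the data, passing the limit was not always enough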;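 note: 0% = enzyme with substrate and 100% = substrate without enzyme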
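test system = HEK293T-derived human Csn5 enzyme | amount = 0.24 nM Csn5 enzyme, final concentration | medium = Tris/NaCl/DTT buffer, pH 7.5 | schedule = 90 min reaction at room temperature | signal = FP | evaluation = inhibition of Csn5 cleavage, % | compound dosing = single dose of 12.5 µM compound with 0.25% DMSO | probe or stimulus = 10 nM SCFSkp2-Nedd8OG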
DNMT1 inh = DNMT1 (human) enzyme inhibition; 360,000 compounds, 0.83% hits; inhibition (reported as % activation of signal), % at 10 µM; DNMT1 molecular beacon, Hinp1I cleavage, fluorescence; P26358; AID 588458; in the data active = inhibition above about 50%
MT1-MMP act inh = blocks activation of human MT1-MMP | HT1080 RFP-PRO-GFP cells, GFP/RFP ratio fluorescence, overnight; percent of plate control window, DMSO zero | P50281 | GFP/RFP ratio change, % at 20 µM | AID 651647 | 360,000 compounds, 0.061% hits;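 active = GFP/RFP ratio change of at least 30% with cell ATP level not reduced by more than half and red fluorescence within 50% of control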
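Assay system: HT1080 cells carrying an RFP-PRO-GFP reporter | Dosing: Single dose of 20 µM compound, 1% DMSO final | Incubation: Cells overnight before dosing, compound overnight, 37 °C, 5% CO2 | Evaluation: GFP/RFP fluorescence ratio | Control set: DMSO and RFP-L50D-GFP cell wells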
SUMO1 PPI mod = modulators of human SUMO1-mediated protein-protein interactions. SUMO1 binding to a labelled peptide, TR-FRET, 1 h. inhibition, % at 20 µM. 360,000 compounds, 0.33% hits. AID 602429; in the data active = inhibition above about 37%
Target sequence (P63165 whole entry, looked up): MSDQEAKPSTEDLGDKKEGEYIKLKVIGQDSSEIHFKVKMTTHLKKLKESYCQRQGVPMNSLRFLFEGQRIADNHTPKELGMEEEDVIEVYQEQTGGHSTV
Rpn11 inh = inhibitors of human proteasome Rpn11 | O00487 | human 26S proteasome, Ub4-pepOG fluorescence polarization; 20S core pre-blocked with epoxomicin | inhibition, % at 20 µM | 360,000 compounds, 0.59% hits;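 active = inhibition at 20 µM, scaled to each plate's controls, above about 33%, limit read from the data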
Target sequence (O00487 whole entry, looked up): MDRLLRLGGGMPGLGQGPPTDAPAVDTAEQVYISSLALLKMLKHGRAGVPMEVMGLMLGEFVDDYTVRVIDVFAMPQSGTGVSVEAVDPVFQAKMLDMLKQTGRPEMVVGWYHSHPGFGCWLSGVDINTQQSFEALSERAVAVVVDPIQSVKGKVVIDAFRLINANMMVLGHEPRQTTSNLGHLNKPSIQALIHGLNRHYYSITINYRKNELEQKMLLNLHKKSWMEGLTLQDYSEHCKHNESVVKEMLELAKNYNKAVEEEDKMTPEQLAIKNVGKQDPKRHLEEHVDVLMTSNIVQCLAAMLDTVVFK
DNMT1 inh conf = confirmation of human DNMT1 inhibitors | shares compounds with DNMT1 inh | DNMT1 molecular beacon HinP1I cleavage, fluorescence | inhibition, % at 10 µM | 2,300 compounds, 8% hits;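 active = average inhibition of at least 30% in the single-concentration confirmation test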
DNMT1 interf = beacon fluorescence artifact counter-screen. shares compounds with DNMT1 inh. DNMT1 molecular beacon spectral interference counterscreen, fluorescence 485/520. activation (fluorescence interference), % at 10 µM. 2,300 compounds, 1% hits;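 active = activation of at least 30% at 10 µM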;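 note: DNMT1 catalytic domain with a HinP1I cleavage step and a FAM/dabcyl DNA beacon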
Rpn11 inh conf = Rpn11 inhibition confirmation, single concentration; 1,900 compounds, 29% hits; inhibition, % at 20 µM; purified human 26S proteasome, Ub4-pepOG fluorescence polarization; proteasome pretreated with epoxomicin; shares compounds with Rpn11 inh
MMP-2 counter-1 = blocks human MMP-2, flagging nonselective RPN11 hits; shares compounds with Rpn11 inh; inhibition, % at 20 µM; recombinant MMP-2, FRET peptide cleavage fluorescence; 1,900 compounds, 4% hits;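 note: human MMP-2 activated beforehand with APMA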
Thrombin inh = blocks bovine thrombin, flagging nonselective RPN11 hits; shares compounds with Rpn11 inh; AID 602333; 1,900 compounds, 13% hits; inhibition, % at 20 µM; bovine thrombin cleavage of Ub4-pepOG, fluorescence polarization;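 active = mean inhibition at least 40% at 20 µM, or signal 3 deviations below plate average, so some actives read negative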;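 note: plate controls were thrombin with DMSO for no effect and buffer wells lacking thrombin for full effect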
CSN5 deneddyl = validation of inhibitors of human CSN-mediated cullin deneddylation | shares compounds with CSN deneddyl inh | Csn5 deneddylation of SCF-Nedd8OG, fluorescence polarization, 90 min | inhibition, % at 16.6 µM | 540 compounds, 62% hits | AID 720654; in the data active = inhibition above about 50%;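 note: 0% = DMSO with enzyme and 100% = no enzyme wells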
MMP-2 counter-2 = blocks human MMP-2 in a CSN deneddylation counter-screen; shares compounds with CSN deneddyl inh; recombinant MMP-2, FRET substrate fluorescence, 60 min; inhibition, % at 16.6 µM; 540 compounds, 33% hits;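 active = corrected plate-normalized z-score of 5 or more, or -5 or less, or inhibition of 15% or more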;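 note: plate controls were DMSO wells with enzyme for no effect and buffer wells lacking MMP-2 for full effect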
Thrombin counter = thrombin (bovine) inhibition, counter-screen for CSN hits; bovine thrombin cleavage of Ub4-pepOG, fluorescence polarization; inhibition, % at 16.6 µM; 540 compounds, 49% hits; shares compounds with CSN deneddyl inh;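 active = inhibition at or above a set limit, with a fluorescence interference ratio between 0.5 and a set maximum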
Numbers without * were called inactive. Cut-off read from the data, not from the text of the source, unless noted: active = inhibition above about 40%; inactive = the rest.

`Cc1cccc(N=C2NC(=O)/C(=C/C=C/c3ccco3)S2)c1` gave SKN-1 inh -3, CSN deneddyl inh 53*, DNMT1 inh 85*, MT1-MMP act inh -2, SUMO1 PPI mod 14, Rpn11 inh 11, DNMT1 inh conf 14, DNMT1 interf 1, CSN5 deneddyl 88*, MMP-2 counter-2 -4 and Thrombin counter 2.
O=C(N/N=C/c1cc(Cl)ccc1O)c1ccc(Br)cc1 was read as SKN-1 inh 9, CSN deneddyl inh 44*, DNMT1 inh 81*, MT1-MMP act inh -33, SUMO1 PPI mod 5, Rpn11 inh 166*, DNMT1 inh conf 9, DNMT1 interf 4, Rpn11 inh conf 177*, MMP-2 counter-1 9, Thrombin inh 16, CSN5 deneddyl 32, MMP-2 counter-2 39* and Thrombin counter 16*.
`O=C(O)COc1ccc2nsnc2c1Cl` gave SKN-1 inh 7, CSN deneddyl inh -2, DNMT1 inh -4, MT1-MMP act inh -2, SUMO1 PPI mod 0 and Rpn11 inh 2.
Screening CC(=O)NCCNc1nc2cc(-c3ccccc3C)sc2c(=O)n1C returned SKN-1 inh 17, CSN deneddyl inh -2, DNMT1 inh 1, MT1-MMP act inh 0, SUMO1 PPI mod -4 and Rpn11 inh -3.
`Cc1ccc[n+](CC(=O)/C=C2\N(C)c3ccccc3C2(C)C)c1` gave SKN-1 inh 3, CSN deneddyl inh -6, DNMT1 inh 3, MT1-MMP act inh -5, SUMO1 PPI mod -2 and Rpn11 inh -9.
CCc1ccc(OCC(=O)Nc2ccc(-c3nc4ccccc4o3)c(O)c2)cc1 was read as SKN-1 inh -32, CSN deneddyl inh -1, DNMT1 inh 77*, MT1-MMP act inh 6, SUMO1 PPI mod 2, Rpn11 inh 128*, DNMT1 inh conf 4, DNMT1 interf 3, Rpn11 inh conf -14, MMP-2 counter-1 -21 and Thrombin inh -23.
For COCCn1c(SCC(=O)Nc2cc(C)cc(C)c2)nnc1C(C)C the results were SKN-1 inh -36, CSN deneddyl inh 4, DNMT1 inh 6, MT1-MMP act inh 4, SUMO1 PPI mod -2 and Rpn11 inh -6.
`O=C1NC[C@H](CCCCN2C[C@H](Cc3ccccc3)N(CCc3ccc(O)cc3)C(=O)C2=O)N(CCC2CCCCC2)C1=O` gave SKN-1 inh 0, CSN deneddyl inh -3, MT1-MMP act inh 3 and SUMO1 PPI mod 6.
For O=C(N/N=C/c1cccc([N+](=O)[O-])c1)c1cccc(Br)c1 the results were SKN-1 inh 7, CSN deneddyl inh 5, DNMT1 inh -2, MT1-MMP act inh 4, SUMO1 PPI mod 4 and Rpn11 inh 3.
`COc1cccc(CNC(=O)[C@@H]2CCCN2C(=O)[C@H]2CCCCN2C(=O)c2ccccc2)c1` gave SKN-1 inh 20, CSN deneddyl inh -5, MT1-MMP act inh 1 and SUMO1 PPI mod -2.
`C/C(=N\Nc1nc(-c2cc(C)ccc2C)cs1)c1cc2c(ccc3ccccc32)oc1=O` gave SKN-1 inh 8, CSN deneddyl inh -13, DNMT1 inh 3, MT1-MMP act inh -2, SUMO1 PPI mod -7, Rpn11 inh 46*, Rpn11 inh conf 14, MMP-2 counter-1 -12 and Thrombin inh -9.
Screening Cc1ccc(S(=O)(=O)/N=C2/NC(=O)/C(=C/c3ccc(Br)o3)S2)cc1 returned SKN-1 inh 15, CSN deneddyl inh 34, DNMT1 inh 85*, MT1-MMP act inh -4, SUMO1 PPI mod 27, Rpn11 inh 61*, DNMT1 inh conf 8, DNMT1 interf -1, Rpn11 inh conf 28, MMP-2 counter-1 -8 and Thrombin inh 18.
COc1ccc(C)cc1N(CC(=O)N1CCCCCC1)S(C)(=O)=O was read as SKN-1 inh 3, CSN deneddyl inh 3, DNMT1 inh 2, MT1-MMP act inh -2, SUMO1 PPI mod 0 and Rpn11 inh 4.
O=c1[nH]c(Nc2ccccc2)cc2cc(Br)ccc12 was read as SKN-1 inh -3, CSN deneddyl inh 49*, DNMT1 inh 92*, MT1-MMP act inh -2, SUMO1 PPI mod 37, Rpn11 inh 8, DNMT1 inh conf 0, DNMT1 interf 0, CSN5 deneddyl 61*, MMP-2 counter-2 3 and Thrombin counter -44.
CC1(C(=O)NS(=O)(=O)c2ccc(C#N)cc2)CCN1C(=O)C1(c2ccccc2)CC1 (stereo not drawn) was read as SKN-1 inh 9, CSN deneddyl inh -2, DNMT1 inh -2, MT1-MMP act inh -1, SUMO1 PPI mod 5 and Rpn11 inh 2.
Screening Cc1cccc(NC(=S)N/N=C/c2ccc([N+](=O)[O-])s2)c1 returned SKN-1 inh 44*, CSN deneddyl inh 17, DNMT1 inh -30, MT1-MMP act inh -31, SUMO1 PPI mod -17, Rpn11 inh 39*, Rpn11 inh conf 2, MMP-2 counter-1 36 and Thrombin inh -13.

Compound activity deposited in PubChem by Sanford-Burnham Center for Chemical Genomics.
